Experimental data published in ChEMBL document CHEMBL5038608, “Design, synthesis, and biological evaluation of novel pyrrolidinone small-molecule Formyl peptide receptor 2 agonists” (Eur J Med Chem, 2021).
In brackets after ≈: the same amount, converted by molar mass. Activity calls are given as the source filed them. The calls are words filed in the database; no cut-off is given here.

Columns and labels:
[1] = Kinetic solubility of compound in PBS at pH 7.4 by UV-VIS absorption spectrophotometry analysis; type: physicochemical; conditions: PBS, read-out: Kinetic_solubility
Method in brief: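 A 10 mM DMSO stock was diluted into PBS pH 7.4 at a target of 200 µM (final PBS:DMSO 98:2), in triplicate. Agitated 500 rpm for 90 min, then filtered. Filtrate diluted to PBS:DMSO 80:20 and its UV absorbance compared against a 200–6.75 µM standard series to give the concentration remaining in solution.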

[2] = Distribution coefficient, logD of compound at pH 7.4 by shake flask method based LC-MS/MS analysis; type: physicochemical; conditions: octanol/water, read-out: logD
Method in brief: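 Shake-flask method: compound diluted from 10 mM DMSO stock into equal volumes of octanol and PBS, final concentration 100 µM. Shaken 12 h, then centrifuged. Both layers analysed in triplicate by LC-MS/MS (MRM, C8 UPLC). LogD = log10 of the octanol/buffer peak-area ratio.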

[3] = Microsomal stability in human liver microsomes assessed as half life at 1 uM preincubated for 5 mins followed by NADPH regenerating system addition measured after 30 mins by LC-MS/MS analysis; type: ADME, Microsome; conditions: t1/2, time 35 min
Method in brief: (§1)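 Human or mouse liver microsomes (0.2 mg/mL protein) with compound at 1 µM final, pre-incubated 5 min at 37 °C. Reaction started with NADPH generating solution and agitated at 37 °C, with samples quenched up to 30 min. Centrifuged; supernatant analysed in triplicate by LC-MS.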

[4] = Microsomal stability in mouse liver microsomes assessed as half life at 1 uM preincubated for 5 mins followed by NADPH regenerating system addition measured after 30 mins by LC-MS/MS analysis; type: ADME, Microsome; conditions: t1/2, time 35 min; method in brief: as §1
[5] = biological target: T1, N-formyl peptide receptor 2 (Homo sapiens, UniProt P25090); test: Agonist activity at FPRL1 (unknown origin) expressed in CHO-K1 cells assessed as increase in calcium mobilization incubated for 2.5 hrs by cellular based FLIPR assay; type: functional, cell-based; conditions: read-out: EC50
T1 sequence (P25090 whole entry): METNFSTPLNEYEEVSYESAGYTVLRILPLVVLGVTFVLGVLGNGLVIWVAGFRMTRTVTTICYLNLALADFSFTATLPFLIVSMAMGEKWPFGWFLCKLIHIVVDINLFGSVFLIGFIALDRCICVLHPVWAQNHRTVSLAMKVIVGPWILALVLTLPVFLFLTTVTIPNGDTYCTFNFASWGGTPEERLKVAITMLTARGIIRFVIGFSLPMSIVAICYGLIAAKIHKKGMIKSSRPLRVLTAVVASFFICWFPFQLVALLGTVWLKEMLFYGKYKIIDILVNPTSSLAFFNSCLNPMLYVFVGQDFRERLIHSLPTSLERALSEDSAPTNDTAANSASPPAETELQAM
Method in brief: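 CHO-K1 cells overexpressing hFPR2, plated at 20,000 cells/well in F-12 with 10% FBS and held overnight at 37 °C. Loaded with FLIPR Calcium 6 dye for 2 h at 37 °C, then 30 min at RT in the dark. Compounds were half-log serially diluted from 10 mM stocks in HBSS/20 mM HEPES. Cytosolic Ca2+ rise read on FLIPR Tetra. WKYMVm served as control.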

[6] = biological target: T2, N-formyl peptide receptor 2 (Homo sapiens) (UniProt P25090); test: (§2) Agonist activity at FPRL1 (unknown origin) expressed in CHO-K1 cells assessed as stimulation of beta-arrestin recruitment incubated for 150 mins by beta-galactosidase based PathHunter assay; type: functional, cell-based
T2 sequence (whole entry): T1 sequence (P25090 whole entry)
Method in brief: (§3)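 PathHunter CHO-K1 FPRL1 cells expressing β-gal enzyme-fragment complementation, 5000 cells/well, held overnight at 37 °C. Stimulated with half-log serial dilutions of compounds (10 mM stocks in PBS) for 150 min at 37 °C. High control was WKYMVm at 100 nM. Detection reagent added for 60 min at RT in the dark, then chemiluminescence read.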

[7] = biological target: T2, N-formyl peptide receptor 2 (Homo sapiens); test: Agonist activity at FPRL1 (unknown origin) expressed in CHO-K1 cells assessed as stimulation of beta-arrestin recruitment […] incubated for 150 mins by beta-galactosidase based PathHunter assay; type: functional, cell-based
Method in brief: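 PathHunter CHO-K1 FPRL1 cells carry complementing β-galactosidase fragments. Plated at 5000/well, held 1 h RT, then overnight at 37 °C. Compounds were half-log serially diluted from 10 mM stocks in PBS. Stimulation 150 min at 37 °C; W-peptide (WKYMVm, 100 nM) was the high control. Detection reagent added for 60 min RT in the dark, with chemiluminescence read-out.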

[8] = biological target: T1, N-formyl peptide receptor 2; test: as §2; type: functional, cell-based; conditions: read-out: EC50; method in brief: as §3
[9] = biological target: T3, fMet-Leu-Phe receptor (Homo sapiens, UniProt P21462); test: Agonist activity at human FPR1 expressed in HEK293-A cells assessed as ERK phosphorylation level incubated for 5 mins by ELISA assay; type: functional, cell-based
T3 sequence (P21462 whole entry): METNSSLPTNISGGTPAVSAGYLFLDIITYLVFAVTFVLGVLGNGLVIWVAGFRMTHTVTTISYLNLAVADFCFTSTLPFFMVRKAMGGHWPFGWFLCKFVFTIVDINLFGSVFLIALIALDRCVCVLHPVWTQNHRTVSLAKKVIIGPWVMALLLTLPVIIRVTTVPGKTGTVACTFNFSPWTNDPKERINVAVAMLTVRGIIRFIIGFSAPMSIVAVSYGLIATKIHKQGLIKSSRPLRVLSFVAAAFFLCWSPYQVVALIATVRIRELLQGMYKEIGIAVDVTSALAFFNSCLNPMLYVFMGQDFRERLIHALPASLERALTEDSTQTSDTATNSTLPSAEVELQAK
Method in brief: (§4)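 HEK293A cells stably transfected with human FPR1 or FPR2, seeded at 2 × 10⁴/well and grown 48 h. Serum-starved 3 h, then stimulated 5 min with compounds in serum-free DMEM, top concentration 30 µM, 1/3 serial dilutions. Lysed in ice-cold buffer; p-ERK1/2 (pT202/Y204) measured by SimpleStep ELISA (OD). Expressed as increment over basal.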

[10] = biological target: T1, N-formyl peptide receptor 2; test: Agonist activity at human FPR2 expressed in HEK293-A cells assessed as ERK phosphorylation level incubated for 5 mins by ELISA assay; type: functional, cell-based; method in brief: as §4
[11] = biological target: T4, fMet-Leu-Phe receptor (Homo sapiens) (UniProt P21462); test: Agonist activity at human FPR1 expressed in HEK293-A cells assessed as maximal ERK phosphorylation level at 30 uM incubated for 5 mins by ELISA assay; type: functional, cell-based
T4 sequence (whole entry): T3 sequence (P21462 whole entry)
Method in brief: (§5)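 HEK293A cells stably transfected with human FPR1 or FPR2, in DMEM with 10% FCS, seeded 2×10⁴/well and grown 48 h. Serum-starved 3 h, then stimulated 5 min with compounds in serum-free DMEM (1/3 serial dilutions from top concentration). W peptide was the positive control. Lysed in ice-cold buffer. p-ERK1/2 (pT202/Y204) measured by ELISA OD and expressed as increment over basal per receptor.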

[12] = biological target: T2, N-formyl peptide receptor 2 (Homo sapiens); test: Agonist activity at human FPR2 expressed in HEK293-A cells assessed as maximal ERK phosphorylation level at 30 uM incubated for 5 mins by ELISA assay; type: functional, cell-based; conditions: filed as agonist; method in brief: as §5
[13] = system: Neutrophil; test: Inhibition of cell adhesion in human Neutrophils assessed as reduction on neutrophil at 1 to 100 uM incubated for 30 mins by DAPI staining based immunofluorescence assay; type: functional; conditions: dose 1-100 µM
Method in brief: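 Neutrophils isolated from healthy donor blood (Polymorphprep) and suspended in HBSS/20 mM HEPES/0.25% BSA/Ca2+, pH 7.4, at 0.5 × 10⁶/mL. Pre-incubated with agonists (final 1:5 dilution) 30 min at 37 °C. Then adhered 20 min at 37 °C on plates coated with P-selectin and ICAM-1 (1 µg/mL each), BSA-blocked. PFA-fixed and DAPI-stained; four images per well counted. 3 independent experiments × 3 technical replicates.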

[14] = Cmax in C57BL6 mouse at 10 mg/kg, ip measured upto 24 hrs; type: ADME, organism-based; design: route intraperitoneal, dose 10 mg/kg, time <=24; conditions: in vivo
Method in brief: (§6)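 Male C57BL6 mice, single intraperitoneal dose of 10 mg/kg as a clear solution in DMSO 10%/PEG400 35%/PG 25%/water 30%. 12 mice used: 9 dosed, 3 for blank plasma. Each mouse bled three times. Plasma concentration measured at eight time points over 24 h.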

[15] = Tmax in C57BL6 mouse at 10 mg/kg, ip; type: ADME, organism-based; conditions: in vivo; method in brief: as §6
[16] = Half life in C57BL6 mouse at 10 mg/kg, ip; type: ADME, organism-based; conditions: in vivo; method in brief: as §6
[17] = AUC (0 to t) in C57BL6 mouse at 10 mg/kg, ip; type: ADME, organism-based; design: dose 10 mg/kg; conditions: in vivo
[18] = AUC (0 to infinity) in C57BL6 mouse at 10 mg/kg, ip; type: ADME, organism-based; design: time infinity, route intraperitoneal, dose 10 mg/kg; conditions: in vivo
[19] = AUC extrapolated in C57BL6 mouse at 10 mg/kg, ip; type: ADME, organism-based; conditions: in vivo; method in brief: as §6
[20] = MRT(0 to t) in C57BL6 mouse at 10 mg/kg, ip; type: ADME, organism-based; conditions: in vivo; method in brief: as §6
[21] = biological target: T2, N-formyl peptide receptor 2 (Homo sapiens); test: Agonist activity at FPRL1 (unknown origin) expressed in CHO-K1 cells assessed as increase in calcium mobilization […] incubated for 2.5 hrs by cellular based FLIPR assay; type: functional, cell-based; conditions: filed as agonist, time 0.067 hrs, in the assay text read “measured for 240 s” for “incubated for 2.5 hrs”
Method in brief: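 CHO-K1 cells overexpressing human FPR2 (PathHunter FPRL1 line), plated at 20,000/well in F-12 with 10% FBS and held 1 h RT, then overnight at 37 °C. Calcium 6 dye loaded 2 h at 37 °C, then 30 min RT in the dark. Compounds were half-log serially diluted from 10 mM stocks in HBSS with 20 mM HEPES. Cytosolic Ca2+ rise read on FLIPR Tetra.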

solubility kinetic [1]	logD [2]	half-life at 1 µM [3]	half-life at 1 µM [4]	EC50 [5]	EC50 [8]	EC50 [10]	Emax [11]	Emax [12]	Structure (SMILES)	also measured
1 µM (≈ 0.406 µg/mL)	3.7	5.37 h	2.66 h	884 nM	–	–	–	–	CC(C)n1cc(N2CCC(NC(=O)Nc3ccc(Br)cc3)C2=O)cn1 (configuration not stated)	Emax [6]: inactive; Emax [7]: inactive
9 µM (≈ 3.53 µg/mL)	2.6	3.05 h	2.87 h	142 nM	740 nM	4880 nM	inactive	90%	Cc1nn(C)cc1N1CCC(NC(=O)Nc2ccc(Br)cc2)C1=O (configuration not stated)	EC50 ([9]; hek293-a): Not Active; Emax ([7]; filed as agonist): 98%
15 µM (≈ 5.61 µg/mL)	> 4	> 6.67 h	> 6.67 h	430 nM	300 nM	7360 nM	15%	69%	O=C(Nc1ccc(Br)cc1)NC1CCN(c2ccccc2)C1=O (configuration not stated)	Activity [13]: Dose-Dependent Effect; EC50 ([9]; read-out: EC50): 1740 nM; Cmax [14]: 3610 ng/mL; Tmax [15]: 0.25 h; half-life [16]: 9.42 h; AUC(0-t) [17]: 28600 ng·h/mL; AUC(0-inf) [18]: 35000 ng·h/mL; %AUCextra [19]: 18.17%; MRT last [20]: 9.2 h; Emax [21]: 73%
